Screening results: PubChem BioAssay, Broad Institute
S100A4 MyoIIA: blocks human S100A4 binding to myosin IIA peptide; P26447; inhibition, % at 10.7 µM; actives 0.14% (n = 360,000); S100A4/TAMRA-MyoIIA peptide fluorescence polarization;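 active = mean inhibition of at least 70% across replicates, with every replicate also reaching that level; inconclusive = mean inhibition reaches 70% but some replicates fall short; inactive = mean inhibition below 70%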
Target sequence (P26447 whole entry, looked up): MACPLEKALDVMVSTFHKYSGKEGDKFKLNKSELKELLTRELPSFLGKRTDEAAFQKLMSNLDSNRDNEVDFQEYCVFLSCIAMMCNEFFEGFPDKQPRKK
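Material: S100A4 monomer protein / Buffer or medium: 50 mM HEPES pH 7.2, 10 mM CaCl2, 100 mM KCl / Times: 5 min incubation before reading / Benchmarks: neutral control DMSO, positive control TFP / Reagent: labelled myosin peptide probe, 5 nM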
PGC1a acetyl inh: PGC1a acetylation modulation, inhibitor mode; U2OS PGC1a acetylation, AlphaScreen anti-acetyl-lysine; with virally co-expressed GCN5 acetyltransferase; inhibition, % at 15.6 µM; actives 0.17% (n = 350,000);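 active = every replicate shows inhibition of at least 40%; inconclusive = mean inhibition at least 40% but some replicate below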
SIRT5 inh: blocks human SIRT5 desuccinylation of peptide; Purified SirT5, succinyl-peptide AMC, trypsin-coupled fluorescence; inhibition, % at 15 µM; actives 1.1% (n = 330,000); in the data active = inhibition above about 15%; inconclusive = no clear call, values can overlap the other calls
Target sequence (Q9NXA8 whole entry, looked up): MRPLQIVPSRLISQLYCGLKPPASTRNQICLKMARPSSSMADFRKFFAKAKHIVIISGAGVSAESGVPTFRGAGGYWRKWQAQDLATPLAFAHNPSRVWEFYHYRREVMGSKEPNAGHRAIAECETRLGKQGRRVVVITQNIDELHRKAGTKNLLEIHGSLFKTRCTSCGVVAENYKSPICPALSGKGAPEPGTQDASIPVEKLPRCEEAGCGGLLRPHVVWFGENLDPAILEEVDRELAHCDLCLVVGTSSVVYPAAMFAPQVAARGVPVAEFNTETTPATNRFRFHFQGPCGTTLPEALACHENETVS
Ecoli rRNA inh: selective bacterial rRNA inhibition in E. coli | E. coli WT GFP vs humanized-ribosome RFP mutants, fluorescence, 24 h; stronger effect = lower value; DMSO median 0, no signal -100 | GFP signal change (wild-type ribosome), % (test concentration not listed) | actives 1.6% (n = 350,000) | AID 720706;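 active = significant combined selectivity score with lowered wild-type GFP, culture density cut under 30%, mutant RFP and density less affected; inactive = any of these conditions unmet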
Cneo AK release: Cryptococcus neoformans lysis via adenylate kinase release; C. neoformans lysis, adenylate kinase release luminescence, 4 h; normalised: neutral wells 0, clomiphene wells 100; lysis activity, % at 15 µM; actives 0.2% (n = 360,000); AID 651654;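 active = mean lysis activity across replicates of at least 80%, whatever share of replicates individually reach that level; inactive = mean lysis activity below 80%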
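Material: C. neoformans cells | Amount: Yeast cell density of 5 × 10^6 cells/mL | Medium: Fresh YPD growth medium | Dosing: Single dose | Times: Static 4 h at 37 °C with compound, 1 h detection | Detection: AK luminescence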
Statin myotox sup: suppression of simvastatin myotoxicity; C2C12 myotubes + simvastatin, ATP luminescence, 48 h; scaled: DMSO 0, geranylgeraniol control 100; rescue of ATP level, % at 7.49 µM; actives 0.78% (n = 330,000);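 active = mean ATP rescue above about 67%, or every replicate alone reaching that limit, limit read from the data, passing the limit was not always enough; inconclusive = no clear call, values can overlap the other calls; inactive = mean under the limit and some replicate under it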;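 also: myotubes were challenged with 10 µM simvastatin during compound exposure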
Each line names hits and unclear results; the compound was inactive in the other large screens; ! = repeats disagree. Sampled rows, rich in hits. Any-hit rate of the full collection: about 3%.

CCCC(O)C#Cc1cnc2c(c1)C(=O)N([C@H](C)CO)C[C@H](C)[C@H](CN(C)Cc1ccc3c(c1)OCO3)O2 (stereo partly drawn)	none
Cc1cc(S(=O)(=O)Nc2ccc(C(=O)NCC3(N4CCCCC4)CCCCC3)cc2)ccc1F	SIRT5 inh 21 (no result: Cneo AK release)
COc1ccccc1-c1ccc2c(c1)O[C@@H](CN(C)C(=O)c1cccnc1)[C@@H](C)CN([C@H](C)CO)S2(=O)=O	none
Cc1cccc(Nc2c(F)c(F)c(F)c(F)c2C(=O)O)c1	Ecoli rRNA inh -30 (no result: Cneo AK release, Statin myotox sup)
CN1C(=O)c2cc(NS(=O)(=O)c3cccc(F)c3)ccc2OC[C@@H]2O[C@@H](CC(=O)O)CC[C@H]21	Cneo AK release 96.5
CCN(CC)S(=O)(=O)c1cccc(NC(=O)COc2ccc(F)cc2Br)c1	Ecoli rRNA inh -27 (no result: PGC1a acetyl inh, Cneo AK release, Statin myotox sup)
Cc1ccc(CN2Cc3cccc4c3[C@@H](CC2=O)[C@H](O)[C@H](O)C4)cc1	none
CCN1C(=O)[C@H]2[C@@H](c3ccc(C)cc3)N[C@]3(CCCN(Cc4ccc(Cl)cc4)C3=O)[C@H]2C1=O	Ecoli rRNA inh -20 (no result: Cneo AK release)
Nc1ccc(C(=O)OCC(=O)N2CCc3ccccc3C2)cc1[N+](=O)[O-]	Ecoli rRNA inh -23 (no result: Statin myotox sup)
CN(C)CC(=O)N[C@H]1CC[C@H](CCNC(=O)C2CCC2)O[C@H]1CO	none
COc1ccc(Cl)cc1NC(=S)N(Cc1cccnc1)Cc1ccco1	Ecoli rRNA inh -24 (no result: Cneo AK release, Statin myotox sup)
O=C(C[C@@H]1CC[C@@H]2[C@H](COC[C@H](O)CN2C(=O)c2ccc3c(c2)OCO3)O1)NCCN1CCCC1	none (no result: Cneo AK release, Statin myotox sup)
C[C@H](CO)N1C[C@H](C)[C@@H](CN(C)Cc2ccc(Cl)c(Cl)c2)Oc2ccc(NS(=O)(=O)c3ccc(Cl)cc3)cc2CC1=O	SIRT5 inh 24.5, Statin myotox sup 84.3
Cc1ccc(S(=O)(=O)N(C)C[C@@H]2Oc3ncc(Br)cc3C(=O)N([C@@H](C)CO)C[C@H]2C)cc1	Cneo AK release 91
C[C@H](O)C#Cc1ccc2c(c1)O[C@H](CN(C)Cc1ccc(-c3ccccc3)cc1)[C@H](C)CN([C@H](C)CO)S2(=O)=O	SIRT5 inh 31.8
COc1ccc(C)cc1NCc1cc(=O)oc2cc(-c3ccccc3)c(O)cc12	none (no result: S100A4 MyoIIA, PGC1a acetyl inh, SIRT5 inh, Ecoli rRNA inh, Cneo AK release)
Cc1ccc(CNC(=O)Cn2cccc2C(=O)c2ccccc2)cc1	Statin myotox sup 108.6 (no result: S100A4 MyoIIA, SIRT5 inh, Ecoli rRNA inh)
COCCn1nnnc1C(c1ccccc1)N1CCN(Cc2ccc3c(c2)OCO3)CC1 (stereo not drawn)	Statin myotox sup 108.3 (no result: S100A4 MyoIIA, SIRT5 inh, Ecoli rRNA inh)
C[C@H]1CN([C@@H](C)CO)C(=O)Cc2cc(NC(=O)NC3CCCCC3)ccc2O[C@@H]1CN(C)CC1CCCCC1	none
CCOC(=O)c1nc(S(C)(=O)=O)ncc1N1CCOCC1	none (no result: S100A4 MyoIIA, SIRT5 inh, Ecoli rRNA inh)
COc1ccc(NC(=O)Nc2ccc3c(c2)C(=O)N([C@H](C)CO)C[C@H](C)[C@H](CN(C)C(=O)Nc2c(C)noc2C)O3)cc1	none
CC(=O)Nc1ccc(C(=O)c2ccccc2)cc1	none (no result: S100A4 MyoIIA, SIRT5 inh, Ecoli rRNA inh)
NC(=NCCc1c[nH]c2ccccc12)NS(=O)(=O)c1ccc(F)cc1	Ecoli rRNA inh -20 (no result: PGC1a acetyl inh, Cneo AK release, Statin myotox sup)
S=C(NCc1ccco1)N/N=C/c1ccc(Cl)cc1	Ecoli rRNA inh -38.7 (no result: PGC1a acetyl inh, Cneo AK release, Statin myotox sup)
Cc1ccc(-c2cnc3c(c2)C(=O)N([C@@H](C)CO)C[C@H](C)[C@H](CN(C)C)O3)cc1	SIRT5 inh 16
COc1ccccc1C#Cc1ccc([C@H]2[C@H]3CN(C(=O)C4CCCC4)CCCCN3[C@H]2CO)cc1	none (no result: Ecoli rRNA inh, Statin myotox sup)
c1ccc(OCCn2c(-c3ccco3)nc3ccccc32)cc1	Ecoli rRNA inh -46.0
COc1ccc(CN2C[C@@H](C)[C@@H](OC)CN(C)C(=O)c3cc(NC(C)=O)ccc3OC[C@@H]2C)cc1	none
O=C(Nc1cccc(Cl)c1)N[C@@H]1CC[C@@H](CCNC(=O)C2CCCC2)O[C@H]1CO	none
O=c1ccn(Cc2ccccc2)c2ccccc12	SIRT5 inh 36 (no result: PGC1a acetyl inh)
COc1ccccc1CN1CCCC(C(=O)N(C)Cc2ccccc2)C1 (stereo not drawn)	PGC1a acetyl inh 45.0 (no result: S100A4 MyoIIA, SIRT5 inh, Ecoli rRNA inh, Cneo AK release, Statin myotox sup)
Cc1ccc(C(=O)Nc2sc3c(c2C(=O)O)CCCC3)o1	Ecoli rRNA inh -25 (no result: PGC1a acetyl inh, Statin myotox sup)
N#C[C@@H]1[C@@H](c2ccc(-c3ccc(F)cc3)cc2)[C@@H](CO)N1C(=O)Cc1ccccc1	none
COc1cccc(S(=O)(=O)Nc2ccc3c(c2)OC[C@H](C)NC[C@H](C)[C@H](OC)CN(C)C3=O)c1	none
C/C=C/c1ccc([C@H]2[C@@H](CO)N(C(=O)C3CCCCC3)C23CN(C(=O)NC(C)C)C3)cc1	none (no result: Cneo AK release, Statin myotox sup)
C[C@@H]1CN([C@@H](C)CO)C(=O)Cc2cc(NS(=O)(=O)c3ccc(F)cc3)ccc2O[C@H]1CN(C)C(=O)Nc1ccccc1	none
COCCNC(=O)C(c1ccc(C)o1)N(CC1CCCO1)C(=O)Cn1nnc2ccccc21 (stereo not drawn)	none (no result: S100A4 MyoIIA, SIRT5 inh, Ecoli rRNA inh)
O=C(C[C@H]1C=C[C@H](NC(=O)C2CCOCC2)[C@@H](CO)O1)NCc1ccccc1Cl	none (no result: Cneo AK release, Statin myotox sup)
CN(CC(=O)Nc1ccccc1Cl)C(=O)CSc1nc2ccccc2s1	Ecoli rRNA inh -25.6
C[C@H](CO)N1C[C@H](C)[C@H](CN(C)S(=O)(=O)c2ccc(C#N)cc2)Oc2ncc(C#Cc3ccc(C(F)(F)F)cc3)cc2C1=O	SIRT5 inh 27 (no result: Cneo AK release, Statin myotox sup)
O=C(COc1ccc(Cl)cc1)NN=C1CCCCCCC1	none (no result: PGC1a acetyl inh)
CCNC(=O)C[C@@H]1C=C[C@H](NC(=O)NC2CCCCC2)[C@H](CO)O1	none
CC1=Nc2ccc(C)cc2/C1=C/c1c(N)n2nc(CC(=O)N3CCOCC3)sc2nc1=O	none
O=C(O)[C@@H]1[C@@H](CO)[C@@H]2Cn3c(ccc(-c4ccccc4F)c3=O)[C@@H]2N1Cc1ccccc1	SIRT5 inh 18.5
CCc1ccc(-c2cc(C)no2)cc1S(=O)(=O)NCc1ccco1	none (no result: Cneo AK release)
CC(C)C(=O)Nc1ccc2c(c1)C(=O)N(C)[C@H]1CC[C@@H](CC(=O)NC3CCCC3)O[C@@H]1CO2	none
O=C(Nc1ccccc1F)N1CC(=O)N2[C@@H](CO)[C@H](c3ccc(C#Cc4ccccc4)cc3)[C@@H]2C1	none (no result: Cneo AK release, Statin myotox sup)
N/C(Cc1ccc(Cl)cc1Cl)=N\OC(=O)c1ccccc1	Ecoli rRNA inh -31 (no result: Cneo AK release)
C[C@H](CO)N1C[C@H](C)[C@@H](CN(C)Cc2ccc(Cl)c(Cl)c2)Oc2ccc(NC(=O)C3CCCCC3)cc2CC1=O	Statin myotox sup 131.8
C[C@H](CO)N1C[C@H](C)[C@@H](CN(C)C(=O)Cc2ccncc2)Oc2ncc(C#C[C@@H](C)O)cc2C1=O	none
